Test results from paper PMC7238799 (Pulmonary Circulation, 2020).

Assays:
healthy subjects = assay: Multiple ascending dose; format: in vivo, human
Procedure, shortened: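 Subjects on test compound or placebo were domiciled up to 31 days (QD Cohorts 1–2) or 34 days (BID Cohort 3), with a 48-h drug-free follow-up. Monitoring at multiple time points covered adverse events, vital signs, 12-lead ECG with intensive ECG monitoring in all cohorts, and safety labs (serum chemistry, hematology, urinalysis). Data were summarized descriptively by treatment group.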

Multiple ascending dose = format: in vivo, human; conditions: for Accumulation in plasma exposure (AUC): approximate
Procedure, shortened: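 Healthy subjects were randomized to test compound or placebo by oral immediate-release capsule in the fasted state. In Cohorts 1–2 (2:1), 50 µg QD escalated to 100, 200, 300 and 400 µg every sixth day if tolerated. In Cohort 3 (4:1), 10 µg BID escalated to 20, 30, 40, 50 and 70 µg. K₂EDTA blood was drawn pre-dose and 0.25–24 h post-dose.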

plasma protein = conditions: animals and humans; cited from earlier work
[1] = Cohorts 1 and 2, QD, all dose levels, n = 20
[2] = 10 µg BID, steady state, n = 20, mean (SD)
[3] = 30 µg QD, steady state, n = 3, mean (SD)
[4] = 40 µg BID, steady state, n = 9, mean (SD)
[5] = 50 µg BID, steady state, n = 6, mean (SD)
[6] = 50 µg QD, steady state, n = 16, mean (SD)
[7] = 100 µg QD, steady state, n = 7, mean (SD)
[8] = 300 µg QD, steady state, single subject
[9] = 400 µg QD, near steady-state (Day 21, first day at this dose), single subject

Compound: O=C(O)COC[C@H]1CC[C@H](COC(=O)N(c2ccccc2)c2ccc(Cl)cc2)CC1 [ralinepag]
- Pain in jaw, subjects (%) (healthy subjects; [1]): 13 (65%)
- Palpitations, subjects (%) (healthy subjects; [1]): 4 (20%)
- Paraesthesia, subjects (%) (healthy subjects; [1]): 1 (5%)
- Pruritus, subjects (%) (healthy subjects; [1]): 1 (5.0%)
- Restless leg syndrome, subjects (%) (healthy subjects; [1]): 1 (5%)
- Somnolence, subjects (%) (healthy subjects; [1]): 3 (15%)
- Total (%) subjects with at least one AE (healthy subjects; [1]): 20 (100%)
- Total (%) subjects with at least one SAE (healthy subjects; [1]): 1 (5.0%)
- Tremor, subjects (%) (healthy subjects; [1]): 2 (10%)
- Vomiting, subjects (%) (healthy subjects; [1]): 12 (60%)
- Subjects withdrawn from the study due to AEs (healthy subjects; Cohorts 1 and 2, receiving ralinepag): three
- Tolerability versus dose (healthy subjects; QD (up to 400 µg) or BID (up to 70 µg) dosing): tolerability decreasing with increasing dose
- QT prolongation (12-lead Holter ECG, high-precision QT analysis) (healthy subjects; QD and BID dose ranges evaluated): not likely to be associated with QT prolongation
- Serious adverse event (healthy subjects; one subject, 50 µg QD, Cohort 2, possibly related to study medication): SAE of atrial fibrillation considered moderate in intensity
- Mean steady-state accumulation of total plasma exposure (AUC) (Multiple ascending dose; 10 µg BID): 2.64 fold
- Accumulation ratio Rac(Cmax) (Multiple ascending dose; [2]): 2.07 (0.40)
- PTR (peak-to-trough plasma concentration ratio) (Multiple ascending dose; [2]): 2.04 (0.32)
- PTR (peak-to-trough plasma concentration ratio) (Multiple ascending dose; 20 µg BID, steady state, n = 20, mean (SD)): 1.97 (0.26)
- PTR (peak-to-trough plasma concentration ratio) (Multiple ascending dose; 30 µg BID, steady state, n = 10, mean (SD)): 1.95 (0.22)
- Ctrough,ss (Multiple ascending dose; [3]): 0.72 (0.20) ng/mL
- PTR (peak-to-trough plasma concentration ratio) (Multiple ascending dose; [3]): 3.34 (1.20)
- Ctrough,ss (Multiple ascending dose; [4]): 1.51 (0.57) ng/mL
- PTR (peak-to-trough plasma concentration ratio) (Multiple ascending dose; [4]): 2.28 (0.40)
- Ctrough,ss (Multiple ascending dose; [5]): 2.32 (0.78) ng/mL
- PTR (peak-to-trough plasma concentration ratio) (Multiple ascending dose; [5]): 2.00 (0.43)
- Mean EHL (Multiple ascending dose; 50 µg QD): 18.4 h
- Mean steady-state accumulation of total plasma exposure (AUC) (Multiple ascending dose; 50 µg QD): 1.69 fold
- Accumulation ratio Rac(AUC) (Multiple ascending dose; [6]): 1.69 (0.24)
- Accumulation ratio Rac(Cmax) (Multiple ascending dose; [6]): 1.54 (0.31)
- Ctrough,ss (Multiple ascending dose; [6]): 0.76 (0.37) ng/mL
- PTR (peak-to-trough plasma concentration ratio) (Multiple ascending dose; [6]): 4.33 (2.12)
- PTR (peak-to-trough plasma concentration ratio) (Multiple ascending dose; 70 µg BID, steady state, single subject): 2.36
- Ctrough,ss (Multiple ascending dose; [7]): 1.39 (0.68) ng/mL
- PTR (peak-to-trough plasma concentration ratio) (Multiple ascending dose; [7]): 4.49 (2.66)
- Ctrough,ss (Multiple ascending dose; [8]): 5.14 ng/mL
- PTR (peak-to-trough plasma concentration ratio) (Multiple ascending dose; [8]): 3.42
- Ctrough,ss (Multiple ascending dose; [9]): 6.13 ng/mL
- PTR (peak-to-trough plasma concentration ratio) (Multiple ascending dose; [9]): 3.70
- Dose proportionality of Cmax,ss, Ctrough,ss and AUC0–τ,ss (Multiple ascending dose; 10–50 µg BID dose range): approximately dose proportional
- Dose proportionality of Cmax,ss, Ctrough,ss and AUC0–τ,ss (Multiple ascending dose; 50–300 µg QD dose range): approximately dose-proportional
- Accumulation in plasma exposure (AUC) (Multiple ascending dose; BID (Q12 hours) dosing): ~2.6 fold
- Steady-state peak-to-trough ratio, range across doses (Multiple ascending dose; BID dosing, Cohort 3): 1.95–2.36
- Accumulation in plasma exposure (AUC) (Multiple ascending dose; QD (Q24 hours) dosing): ~1.7 fold
- Steady-state peak-to-trough ratio, range across doses (Multiple ascending dose; QD dosing, Cohorts 1 and 2 combined): 3.34–4.49
- Half-life (Multiple ascending dose; both, human, plasma, oral): 17.5 to 18.4 h
- AUC (Multiple ascending dose; human, plasma, oral, 10 ug, AUC0–τ, 10 µg BID, Study Day 1 (non-steady-state), τ 12 h, n = 20, mean (SD)): 2.51 ng·h/mL
- AUC (Multiple ascending dose; human, plasma, oral, 10 ug, AUC0–τ,ss, 10 µg BID, steady state, τ 12 h, n = 20, mean (SD)): 6.68 ng·h/mL
- Cmax (Multiple ascending dose; human, plasma, oral, 10 ug, Cmax, 10 µg BID, Study Day 1 (non-steady-state), n = 20, mean (SD)): 0.412 ng/mL
- Cmax (Multiple ascending dose; human, plasma, oral, 10 ug, Cmax,ss, 10 µg BID, steady state, n = 20, mean (SD)): 0.86 ng/mL
- Tmax (Multiple ascending dose; human, plasma, oral, 10 ug, Tmax, 10 µg BID, Study Day 1 (non-steady-state), n = 20, median (min–max)): 1 h
- Tmax (Multiple ascending dose; human, plasma, oral, 10 ug, Tmax,ss, 10 µg BID, steady state, n = 20, median (min–max)): 1 h
- Cmax (Multiple ascending dose; human, plasma, oral, 20 ug, Cmax,ss, 20 µg BID, steady state, n = 20, mean (SD)): 1.8 ng/mL
- AUC (Multiple ascending dose; human, plasma, oral, 30 ug, AUC0-τ,ss, 30 µg QD, steady state, τ 24 h, n = 3, mean (SD)): 24.8 ng·h/mL
- Cmax (Multiple ascending dose; human, plasma, oral, 30 ug, Cmax,ss, 30 µg BID, steady state, n = 10, mean (SD)): 2.12 ng/mL
- Cmax (Multiple ascending dose; human, plasma, oral, 30 ug, Cmax,ss, 30 µg QD, steady state, n = 3, mean (SD)): 2.29 ng/mL
- Tmax (Multiple ascending dose; human, plasma, oral, 30 ug, Tmax,ss, 30 µg QD, steady state, n = 3, median (min – max)): 1 h
- Cmax (Multiple ascending dose; human, plasma, oral, 40 ug, Cmax,ss, 40 µg BID, steady state, n = 9, mean (SD)): 3.31 ng/mL
- AUC (Multiple ascending dose; human, plasma, oral, 50 ug, AUC0-τ, 50 µg QD, Study Day 1 (non-steady-state), τ 24 h, n = 20, mean (SD)): 15.9 ng·h/mL
- AUC (Multiple ascending dose; human, plasma, oral, 50 ug, AUC0-τ,ss, 50 µg QD, steady state, τ 24 h, n = 16, mean (SD)): 26.2 ng·h/mL
- AUC (Multiple ascending dose; human, plasma, oral, 50 ug, AUC0–τ,ss, 50 µg BID, steady state, τ 12 h, n = 6, mean (SD)): 36 ng·h/mL
- Cmax (Multiple ascending dose; human, plasma, oral, 50 ug, Cmax, 50 µg QD, Study Day 1 (non-steady-state), n = 20, mean (SD)): 1.88 ng/mL
- Cmax (Multiple ascending dose; human, plasma, oral, 50 ug, Cmax,ss, 50 µg BID, steady state, n = 6, mean (SD)): 4.43 ng/mL
- Cmax (Multiple ascending dose; human, plasma, oral, 50 ug, Cmax,ss, 50 µg QD, steady state, n = 16, mean (SD)): 2.74 ng/mL
- Tmax (Multiple ascending dose; human, plasma, oral, 50 ug, Tmax, 50 µg QD, Study Day 1 (non-steady-state), n = 20, median (min – max)): 2 h
- Tmax (Multiple ascending dose; human, plasma, oral, 50 ug, Tmax,ss, 50 µg BID, steady state, n = 6, median (min–max)): 1.25 h
- Tmax (Multiple ascending dose; human, plasma, oral, 50 ug, Tmax,ss, 50 µg QD, steady state, n = 16, median (min – max)): 1.25 h
- AUC (Multiple ascending dose; human, plasma, oral, 70 ug, AUC0–τ,ss, 70 µg BID, steady state, τ 12 h, single subject): 25.2 ng·h/mL
- Cmax (Multiple ascending dose; human, plasma, oral, 70 ug, Cmax,ss, 70 µg BID, steady state, single subject): 4.22 ng/mL
- Tmax (Multiple ascending dose; human, plasma, oral, 70 ug, Tmax,ss, 70 µg BID, steady state, single subject): 1.5 h
- AUC (Multiple ascending dose; human, plasma, oral, 100 ug, AUC0-τ,ss, 100 µg QD, steady state, τ 24 h, n = 7, mean (SD)): 48.6 ng·h/mL
- Cmax (Multiple ascending dose; human, plasma, oral, 100 ug, Cmax,ss, 100 µg QD, steady state, n = 7, mean (SD)): 5.15 ng/mL
- Tmax (Multiple ascending dose; human, plasma, oral, 100 ug, Tmax,ss, 100 µg QD, steady state, n = 7, median (min – max)): 1.5 h
- AUC (Multiple ascending dose; human, plasma, oral, 300 ug, AUC0-τ,ss, 300 µg QD, steady state, τ 24 h, single subject): 181 ng·h/mL
- Cmax (Multiple ascending dose; human, plasma, oral, 300 ug, Cmax,ss, 300 µg QD, steady state, single subject): 17.6 ng/mL
- Tmax (Multiple ascending dose; human, plasma, oral, 300 ug, Tmax,ss, 300 µg QD, steady state, single subject): 4 h
- Plasma protein binding (plasma protein): ~99%
